Assay results from ChEMBL document CHEMBL3875141, “2,4,5-Trisubstituted thiazole derivatives as HIV-1 NNRTIs effective on both wild-type and mutant HIV-1 reverse transcriptase: Optimization of the substitution of positions 4 and 5” (Eur J Med Chem, 2016).

What was measured:
[1] = test system: Human immunodeficiency virus 1; test: Antiviral activity against wild-type HIV-1 NL4-3 harboring vesicular stomatitis virus glycoprotein infected in HEK293T cells pretreated with cells for 15 mins followed by viral infection measured after 48 hrs by luciferase reporter gene assay; type: functional, cell-based; details: Human immunodeficiency virus 1, NL4-3, HEK-293T
How it was run: (§1)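 VSV-G-pseudotyped HIV-1 (wild-type or RT mutant) produced by co-transfection of HEK293T cells (calcium phosphate), supernatant harvested 48 h, 0.22 µm filtered, normalised by p24 ELISA to 0.2 ng p24/mL.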

[2] = Cytotoxicity against HEK293T cells at 10 uM after 48 hrs by cell proliferation assay; type: toxicity, cell-based; details: human, hek-293t
How it was run: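 HEK 293T cells seeded at 1×10^4 cells/well, treated next day with serially diluted compounds and cultured 48 h; viability read with a cell proliferation assay kit per manufacturer's instructions. Footnote reports testing at a final concentration of 10 μM.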

[3] = test system: Human immunodeficiency virus 1; test: Ratio of IC50 for HIV-1 NL4-3 harboring RT-K103N mutant infected in HEK293T cells co-expressing vesicular stomatitis virus glycoprotein to IC50 for wild-type HIV-1 NL4-3 infected in HEK293T cells co-expressing vesicular stomatitis virus glycoprotein; type: functional, HEK-293T
[4] = test system: Human immunodeficiency virus 1; test: Antiviral activity against HIV-1 NL4-3 harboring RT-Y181C mutant infected in HEK293T cells coexpressing vesicular stomatitis virus glycoprotein pretreated with cells for 15 mins followed by viral infection measured after 48 hrs by luciferase reporter gene assay; type: functional, cell-based; details: hek-293t; how it was run: as §1
[5] = test system: Human immunodeficiency virus 1; test: Antiviral activity against HIV-1 NL4-3 harboring RT-Y188L mutant infected in HEK293T cells coexpressing vesicular stomatitis virus glycoprotein pretreated with cells for 15 mins followed by viral infection measured after 48 hrs by luciferase reporter gene assay; type: functional, cell-based; details: hek-293t; how it was run: as §1
[6] = test system: Human immunodeficiency virus 1; test: Ratio of IC50 for HIV-1 NL4-3 harboring RT-K103N/V108I double mutant infected in HEK293T cells co-expressing vesicular stomatitis virus glycoprotein to IC50 for wild-type HIV-1 NL4-3 infected in HEK293T cells co-expressing vesicular stomatitis virus glycoprotein; type: functional, HEK-293T
How it was run: (§2)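 Fold change: mean IC50 against each RT-mutant VSV-G-pseudotyped virus divided by IC50 against wild-type pseudovirus. Both values come from the same HEK293T assay: 0.2 ng p24/mL inoculum, compound added 15 min before infection, luciferase read-out at 48 h.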

[7] = test system: Human immunodeficiency virus 1; test: Antiviral activity against HIV-1 NL4-3 harboring RT-K103N/V108I double mutant infected in HEK293T cells coexpressing vesicular stomatitis virus glycoprotein pretreated with cells for 15 mins followed by viral infection measured after 48 hrs by luciferase reporter gene assay; type: functional, cell-based; details: hek-293t; how it was run: as §1
[8] = test system: Human immunodeficiency virus 1; test: Ratio of IC50 for HIV-1 NL4-3 harboring RT-Y188L mutant infected in HEK293T cells co-expressing vesicular stomatitis virus glycoprotein to IC50 for wild-type HIV-1 NL4-3 infected in HEK293T cells co-expressing vesicular stomatitis virus glycoprotein; type: functional, HEK-293T; how it was run: as §2
[9] = test system: Human immunodeficiency virus 1; test: Ratio of IC50 for HIV-1 NL4-3 harboring RT-Y181C mutant infected in HEK293T cells co-expressing vesicular stomatitis virus glycoprotein to IC50 for wild-type HIV-1 NL4-3 infected in HEK293T cells co-expressing vesicular stomatitis virus glycoprotein; type: functional, HEK-293T; how it was run: as §2
[10] = test system: Human immunodeficiency virus 1; test: Antiviral activity against HIV-1 NL4-3 harboring RT-K103N mutant infected in HEK293T cells coexpressing vesicular stomatitis virus glycoprotein pretreated with cells for 15 mins followed by viral infection measured after 48 hrs by luciferase reporter gene assay; type: functional, cell-based; details: hek-293t; how it was run: as §1
[11] = Inhibition of wild-type HIV-1 reverse transcriptase RNA-dependent DNA polymerase activity assessed as reduction in digoxigenin-11-dUTP incorporation using poly(rA)/oligo(dT) as template/primer incubated for 1 hr; parameters: species or system Human immunodeficiency virus 1
[12] = test system: Human immunodeficiency virus 1; test: Antiviral activity against HIV-1 NL4-3 harboring RT-L100I/K103N double mutant infected in HEK293T cells coexpressing vesicular stomatitis virus glycoprotein pretreated with cells for 15 mins followed by viral infection measured after 48 hrs by luciferase reporter gene assay; type: functional, cell-based; details: hek-293t; how it was run: as §1
[13] = test system: Human immunodeficiency virus 1; test: Antiviral activity against HIV-1 NL4-3 harboring RT-K103N/Y181C double mutant infected in HEK293T cells coexpressing vesicular stomatitis virus glycoprotein pretreated with cells for 15 mins followed by viral infection measured after 48 hrs by luciferase reporter gene assay; type: functional, cell-based; details: hek-293t; how it was run: as §1
[14] = test system: Human immunodeficiency virus 1; test: Antiviral activity against HIV-1 NL4-3 harboring RT-K103N/G190A double mutant infected in HEK293T cells coexpressing vesicular stomatitis virus glycoprotein pretreated with cells for 15 mins followed by viral infection measured after 48 hrs by luciferase reporter gene assay; type: functional, cell-based; details: hek-293t; how it was run: as §1
[15] = test system: Human immunodeficiency virus 1; test: Ratio of IC50 for HIV-1 NL4-3 harboring RT-K103N/G190A double mutant infected in HEK293T cells co-expressing vesicular stomatitis virus glycoprotein to IC50 for wild-type HIV-1 NL4-3 infected in HEK293T cells co-expressing vesicular stomatitis virus glycoprotein; type: functional, HEK-293T; how it was run: as §2
[16] = test system: Human immunodeficiency virus 1; test: Ratio of IC50 for HIV-1 NL4-3 harboring RT-K103N/P225H double mutant infected in HEK293T cells co-expressing vesicular stomatitis virus glycoprotein to IC50 for wild-type HIV-1 NL4-3 infected in HEK293T cells co-expressing vesicular stomatitis virus glycoprotein; type: functional, HEK-293T; how it was run: as §2
[17] = test system: Human immunodeficiency virus 1; test: Antiviral activity against HIV-1 NL4-3 harboring RT-K103N/Y188L double mutant infected in HEK293T cells coexpressing vesicular stomatitis virus glycoprotein pretreated with cells for 15 mins followed by viral infection measured after 48 hrs by luciferase reporter gene assay; type: functional, cell-based; details: hek-293t; how it was run: as §1
[18] = test system: Human immunodeficiency virus 1; test: Ratio of IC50 for HIV-1 NL4-3 harboring RT-L100I/K103N double mutant infected in HEK293T cells co-expressing vesicular stomatitis virus glycoprotein to IC50 for wild-type HIV-1 NL4-3 infected in HEK293T cells co-expressing vesicular stomatitis virus glycoprotein; type: functional, HEK-293T; how it was run: as §2
[19] = test system: Human immunodeficiency virus 1; test: Ratio of IC50 for HIV-1 NL4-3 harboring RT-K103N/Y181C double mutant infected in HEK293T cells co-expressing vesicular stomatitis virus glycoprotein to IC50 for wild-type HIV-1 NL4-3 infected in HEK293T cells co-expressing vesicular stomatitis virus glycoprotein; type: functional, HEK-293T; how it was run: as §2
[20] = test system: Human immunodeficiency virus 1; test: Ratio of IC50 for HIV-1 NL4-3 harboring RT-K103N/Y188L double mutant infected in HEK293T cells co-expressing vesicular stomatitis virus glycoprotein to IC50 for wild-type HIV-1 NL4-3 infected in HEK293T cells co-expressing vesicular stomatitis virus glycoprotein; type: functional, HEK-293T; how it was run: as §2
[21] = test system: Human immunodeficiency virus 1; test: Antiviral activity against HIV-1 NL4-3 harboring RT-K103N/P225H double mutant infected in HEK293T cells coexpressing vesicular stomatitis virus glycoprotein pretreated with cells for 15 mins followed by viral infection measured after 48 hrs by luciferase reporter gene assay; type: functional, cell-based; details: hek-293t; how it was run: as §1

Structure (SMILES)	IC50 [1] [nM]	Activity [2]	Ratio IC50 [3]	IC50 [5] [nM]	Ratio IC50 [6]	Ratio IC50 [8]	Ratio IC50 [9]	further results
Fc1cc(F)cc(Cc2sc(NCc3ccc4c(c3)CCO4)nc2-c2ccc(Cl)cc2Cl)c1	68	Non-Toxic						
COc1ccccc1Cc1sc(NCc2ccc3c(c2)CCO3)nc1-c1cc(F)cc(F)c1	7320	Non-Toxic						
Fc1cc(F)cc(Cc2sc(NCc3ccc4c(c3)CCO4)nc2-c2ccc(F)cc2F)c1	13.9 to 14	Non-Toxic	14	7000	218	504	79	IC50 [4]: 1100 nM; IC50 [7]: 3900 nM; IC50 [10]: 200 nM
Fc1cc(F)cc(Cc2sc(NCc3ccc4c(c3)CCO4)nc2-c2ccccc2Cl)c1	10	Non-Toxic	7.8	1400	29	136	39	IC50 [4]: 400 nM; IC50 [11]: 25 nM; IC50 [7]: 300 nM; IC50 [10]: 80 nM
Clc1ccccc1-c1nc(NCc2ccc3c(c2)CCO3)sc1Cc1c(Cl)cccc1Cl	22	Non-Toxic						
COc1ccccc1Cc1sc(NCc2ccc3c(c2)CCO3)nc1-c1ccc(Cl)cc1Cl	88	Non-Toxic						
COc1ccccc1Cc1sc(NCc2ccc3c(c2)CCO3)nc1-c1ccccc1F	10	Non-Toxic						IC50 [11]: 20 nM
Fc1ccccc1-c1nc(NCc2ccc3c(c2)CCO3)sc1Cc1c(Cl)cccc1Cl	32	Non-Toxic						
Fc1cc(F)cc(Cc2sc(NCc3ccc4c(c3)CCO4)nc2-c2ccccc2F)c1	10	Non-Toxic						IC50 [11]: 64 nM
Fc1ccc(-c2nc(NCc3ccc4c(c3)CCO4)sc2Cc2c(Cl)cccc2Cl)c(F)c1	21	Non-Toxic						
COc1ccccc1Cc1sc(NCc2ccc3c(c2)CCO3)nc1-c1ccccc1Cl	10	Non-Toxic						IC50 [11]: 14 nM
Clc1ccc(-c2nc(NCc3ccc4c(c3)CCO4)sc2Cc2c(Cl)cccc2Cl)c(Cl)c1	71	Non-Toxic						
COc1ccccc1Cc1sc(NCc2ccc3c(c2)CCO3)nc1-c1ccc(F)cc1F	44.7 to 45	Non-Toxic	6.5	> 10000	17	>223.7	2.9	IC50 [12]: 870 nM; IC50 [13]: 450 nM; IC50 [14]: 490 nM; IC50 [4]: 130 nM; Ratio IC50 [15]: 11; IC50 [7]: 760 nM; Ratio IC50 [16]: 23.5; IC50 [17]: > 10000 nM; Ratio IC50 [18]: 19.5; Ratio IC50 [19]: 10.1; Ratio IC50 [20]: >223.7; IC50 [10]: 290 nM; IC50 [21]: 1050 nM
COc1cccc(Cc2sc(NCc3ccc4c(c3)CCO4)nc2-c2ccccc2)c1	136	Non-Toxic						
COc1ccccc1Cc1sc(NCc2ccc3c(c2)CCO3)nc1-c1ccccc1	72	Non-Toxic	12.2	> 10000	21.3	>223.7	8.8	IC50 [12]: 5310 nM; IC50 [13]: 9560 nM; IC50 [14]: 580 nM; IC50 [4]: 512 nM; Ratio IC50 [15]: 8.1; IC50 [7]: 1530 nM; Ratio IC50 [16]: 69.2; IC50 [17]: > 10000 nM; Ratio IC50 [18]: 73.8; Ratio IC50 [19]: 132.8; Ratio IC50 [20]: >223.7; IC50 [10]: 880 nM; IC50 [21]: 4980 nM
COc1ccc(Cc2sc(NCc3ccc4c(c3)CCO4)nc2-c2ccccc2)cc1	> 10000	Non-Toxic						
Clc1ccc(Cc2sc(NCc3ccc4c(c3)CCO4)nc2-c2ccccc2)cc1	> 10000	Non-Toxic						
c1ccc(Cc2sc(NCc3ccc4c(c3)CCO4)nc2-c2ccccc2)cc1	239	Non-Toxic						
Clc1cccc(Cl)c1Cc1sc(NCc2ccc3c(c2)CCO3)nc1-c1ccccc1	61.8 to 62	Non-Toxic	24.8	> 10000	48.5	>161.8	6.3	IC50 [12]: 5050 nM; IC50 [13]: > 10000 nM; IC50 [14]: 560 nM; IC50 [4]: 390 nM; Ratio IC50 [15]: 9.1; IC50 [7]: 3000 nM; Ratio IC50 [16]: >161.8; IC50 [17]: > 10000 nM; Ratio IC50 [18]: 81.7; Ratio IC50 [19]: >161.8; Ratio IC50 [20]: >161.8; IC50 [10]: 1530 nM; IC50 [21]: > 10000 nM
Fc1cc(F)cc(Cc2sc(NCc3ccc4c(c3)CCO4)nc2-c2ccccc2)c1	37 to 37.2	Non-Toxic	37.9	> 10000	279.6	>268.8	149.5	IC50 [12]: 1170 nM; IC50 [13]: > 10000 nM; IC50 [14]: 2000 nM; IC50 [4]: 5560 nM; Ratio IC50 [15]: 53.8; IC50 [7]: 10400 nM; Ratio IC50 [16]: 135.2; IC50 [17]: > 10000 nM; Ratio IC50 [18]: 31.5; Ratio IC50 [19]: >268.8; Ratio IC50 [20]: >268.8; IC50 [10]: 1410 nM; IC50 [21]: 5030 nM
Fc1ccc(Cc2sc(NCc3ccc4c(c3)CCO4)nc2-c2ccccc2)cc1	5670	Non-Toxic						
O=C1Nc2ccc(Cl)cc2[C@@](C#CC2CC2)(C(F)(F)F)O1 [EFAVIRENZ]	1.04							IC50 [12]: 2490 nM; IC50 [13]: 58.7 nM; IC50 [17]: 13800 nM
Cc1ccnc2c1NC(=O)c1cccnc1N2C1CC1 [NEVIRAPINE]			519	> 10000	90	>322	2152	IC50 [12]: 5000 nM; IC50 [13]: > 10000 nM; IC50 [14]: > 10000 nM; IC50 [11]: 2100 nM; Ratio IC50 [15]: >322; Ratio IC50 [16]: 177; IC50 [17]: > 10000 nM; Ratio IC50 [18]: 161; Ratio IC50 [19]: >322; Ratio IC50 [20]: >322
